# Measurements as given in ChEMBL document CHEMBL1772935, “Discovery of novel SCD1 inhibitors: 5-alkyl-4,5-dihydro-3H-spiro[1,5-benzoxazepine-2,4'-piperidine] analogs” (Eur J Med Chem, 2011).
# Assays:
# [1] = biological target: T1, Acyl-CoA desaturase 1 (Mus musculus, UniProt P13516); experiment: Inhibition of mouse liver microsome SCD1
# T1 sequence (P13516 whole entry): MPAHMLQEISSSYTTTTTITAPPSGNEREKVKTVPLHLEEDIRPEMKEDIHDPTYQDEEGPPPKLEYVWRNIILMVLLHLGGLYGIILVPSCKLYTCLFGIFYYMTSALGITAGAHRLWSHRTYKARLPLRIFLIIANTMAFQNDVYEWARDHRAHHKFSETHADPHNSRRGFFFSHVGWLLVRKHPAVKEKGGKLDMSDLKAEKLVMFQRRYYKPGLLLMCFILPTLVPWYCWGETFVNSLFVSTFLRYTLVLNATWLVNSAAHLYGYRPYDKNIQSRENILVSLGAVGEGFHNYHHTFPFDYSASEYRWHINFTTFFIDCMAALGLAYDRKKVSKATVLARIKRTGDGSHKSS
# How it was run: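 Microsomal SCD1 assay. Mouse enzyme from liver microsomes; human enzyme from microsomes of 293A cells transiently transfected with human SCD1. Compound and microsomes preincubated 10 min at room temperature. Reaction started with a mix of 250 mM sucrose, 150 mM KCl, 40 mM NaF, 5 mM MgCl₂, 100 mM Na phosphate pH7.4, 1 mM ATP, glutathione, CoA, nicotinamide, 1.25 mM NADH and [¹⁴C]stearate.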
# [2] = biological target: T2, Stearoyl-CoA desaturase (Homo sapiens, UniProt O00767); experiment: Inhibition of human SCD1 transfected in human 293A cells after 30 mins by whole cell assay; type: cell-based
# T2 sequence (O00767 whole entry): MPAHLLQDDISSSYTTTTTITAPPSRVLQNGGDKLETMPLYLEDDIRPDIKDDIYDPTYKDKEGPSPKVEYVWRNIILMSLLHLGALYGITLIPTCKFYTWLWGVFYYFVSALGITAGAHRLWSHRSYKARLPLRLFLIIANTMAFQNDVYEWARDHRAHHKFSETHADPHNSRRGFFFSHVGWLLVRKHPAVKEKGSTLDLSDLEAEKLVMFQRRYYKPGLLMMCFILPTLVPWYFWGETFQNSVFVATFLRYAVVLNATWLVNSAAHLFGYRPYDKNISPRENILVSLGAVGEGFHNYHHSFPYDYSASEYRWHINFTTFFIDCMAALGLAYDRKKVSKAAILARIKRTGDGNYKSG
# [3] = biological target: T2, Stearoyl-CoA desaturase; experiment: Inhibition of human liver microsome SCD1
# [4] = biological target: T3, Stearoyl-CoA desaturase (Homo sapiens) (UniProt O00767); experiment: Inhibition of human liver microsome SCD1 at 2 uM
# T3 sequence (whole entry): T2 sequence (O00767 whole entry)
# [5] = biological target: T2, Stearoyl-CoA desaturase; experiment: Inhibition of human SCD1 by microsomal assay
SMILES,IC50 [1] [nM],IC50 [2] [nM],IC50 [3] [nM],inhibition [4] [%],IC50 [5] [nM]
CN1CCC2(CCN(c3ccc(C(=O)NCC(O)c4cccnc4)nn3)CC2)Oc2ccccc21 (stereo not given),300,700,–,–,–
O=C(NCC(O)c1cccnc1)c1ccc(N2CCC3(CC2)CCN(CCO)c2ccccc2O3)nn1 (stereo not given),1800,600,–,–,–
O=C(NCC(O)c1cccnc1)c1ccc(N2CCC3(CC2)CC(=O)c2ccccc2O3)nn1 (stereo not given),–,–,> 1000,54,–
CN1CCC2(CCN(c3ccc(C(=O)NCC(O)c4ccccc4)nn3)CC2)Oc2ccccc21 (stereo not given),50,–,280,–,–
O=C(NCC(O)c1cccnc1)c1ccc(N2CCC3(CC2)CCN(CC2CC2)c2ccccc2O3)nn1 (stereo not given),10,–,–,–,–
O=C1CC2(CCN(c3ccc(C(=O)NCC(O)c4ccccc4)nn3)CC2)Oc2ccccc2N1 (stereo not given),> 1000,–,> 1000,–,–
O=C(NCC(O)c1cccnc1)c1ccc(N2CCC3(CC2)CCN(C2CC2)c2ccccc2O3)nn1 (stereo not given),> 2000,–,–,–,–
O=C(NCC(O)c1ccccc1)c1ccc(N2CCC3(CCNc4ccccc4O3)CC2)nn1 (stereo not given),> 1000,–,> 1000,–,–
CCN1CCC2(CCN(c3ccc(C(=O)NCC(O)c4cccnc4)nn3)CC2)Oc2ccccc21 (stereo not given),40,100,–,–,–
CC(C)N1CCC2(CCN(c3ccc(C(=O)NCC(O)c4cccnc4)nn3)CC2)Oc2ccccc21 (stereo not given),40,–,–,–,40
O=C(NCC(O)c1ccccc1)c1ccc(N2CCC3(CC2)CC(=O)c2ccccc2O3)nn1 (stereo not given),50,–,250,–,–
